Consider 1 compound from ChEMBL document CHEMBL4813972, “A grafted peptidomimetic for EGFR heterodimerization inhibition: Implications in NSCLC models” (Eur J Med Chem, 2021).

Activity calls are given as the source filed them. No cut-off for these calls is given here. Some results are limits rather than exact numbers.

Series [1] relates to BT-474. The series is described as follows: Antiproliferative activity against human BT-474 cells overexpressing HER2 assessed as cell growth inhibition incubated for 72 hrs by cell titer glo assay. The settings on record: BT-474, 72 h. In kind it is functional, cell-based. For orientation: In ATP-based viability assays light output follows the ATP content of the culture.
Series [2] has as its system MCF-10A. The series is described as follows: Cytotoxicity against human MCF-10A cells assessed as cell growth inhibition incubated for 72 hrs by cell titer glo assay. Format: cell-based. The method in brief:
(§1)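 Cells seeded at 1×10^4 per well, left overnight at 37 °C/5% CO2, then exposed to a concentration series of peptide (up to 200, down to 0.01 μM) for 72 h. 1% SDS and 1% DMSO served as controls. Cells were PBS-washed, CellTiter-Glo added and luminescence read. IC50 taken from three independent experiments per cell line.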

The nature of series [3]: Toxicity in Foxn1nu/Foxn1+ mouse xenografted with human A549 cells harbouring KRAS mutant/wild type EGFR assessed as enlarged cells in lung at 6 mg/kg, iv administered twice a week for 5 weeks. Particulars: in vivo, 840 h.
Series [4] relates to A549. The series is described as follows: Effect on HER2 expression in human A549 cells at 1 uM incubated for 40 hrs by Western blot analysis. In kind it is functional, cell-based. (In general: Immunoblotting shows a protein as a band on a membrane.)
Series [5] deals with Calu-3. In words: Antiproliferative activity against human Calu-3 cells overexpressing HER2 assessed as cell growth inhibition incubated for 72 hrs by cell titer glo assay. In kind it is functional, cell-based. Particulars: Calu-3, 72 h.
Series [6] relates to NCI-H1975. The series is described as follows: Synergistic antiproliferative activity against human NCI-H1975 cells assessed as combination index after 72 hrs in presence of lapatinib by cell titer glo assay. In kind it is functional.
In series [7] the test system is A549. In words: Antiproliferative activity against human A549 cells overexpressing HER2 assessed as cell growth inhibition incubated for 72 hrs by cell titer glo assay. Format: functional, cell-based. Particulars: A549, 72 h. The method in brief: as §1
Series [8] is described as follows: Thermal stability of compound at 15 uM incubated at 25 to 75 degC by MALDI-TOF analysis. In kind it is physicochemical. The method in brief:
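Peptide at 15 μM in acetonitrile heated from 25 to 75 °C. Mass checked at 25, 50 and 70 °C and at the end of the run.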

A short description of series [9]: Toxicity in Foxn1nu/Foxn1+ mouse xenografted with human Calu-3 cells assessed as effect on body weight at 8 mg/kg, IT(Intratumoral) administered thrice a week for 28 days and measured on day 28. Particulars: in vivo, other, 672 h, time 28 day. Format: organism-based.
The target of series [10] is Epidermal growth factor receptor and ErbB2 (HER1 and HER2) (Homo sapiens) (UniProt P04626+P00533). In words: Inhibition of HER2/EGFR dimerization in human A549 cells incubated for 48 hrs by proximity ligation assay. Format: cell-based. Particulars: dose 0.5-1 µM. The method in brief:
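A549 or Calu-3 cells (~1×10^4/well) on chamber slides, treated 48 h with 0.5 or 1 μM peptide. Controls: no compound, and one primary antibody omitted. Cells fixed in cold methanol, primary antibodies (EGFR, HER2, HER3) applied overnight at 4 °C, then PLA probes. Red fluorescence imaged at 40x and quantified over 3–6 fields.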

In series [11] the target is Receptor tyrosine-protein kinase erbB-2 (Homo sapiens) (UniProt P04626). The series is described as follows: Inhibition of HER2 ECD in human A549 cells assessed as reduction in Akt phosphorylation at 1 uM incubated for 40 hrs by Western blot analysis. In kind it is cell-based.
Sequence of Receptor tyrosine-protein kinase erbB-2 (Homo sapiens) (P04626 whole entry, the tested form may be a part): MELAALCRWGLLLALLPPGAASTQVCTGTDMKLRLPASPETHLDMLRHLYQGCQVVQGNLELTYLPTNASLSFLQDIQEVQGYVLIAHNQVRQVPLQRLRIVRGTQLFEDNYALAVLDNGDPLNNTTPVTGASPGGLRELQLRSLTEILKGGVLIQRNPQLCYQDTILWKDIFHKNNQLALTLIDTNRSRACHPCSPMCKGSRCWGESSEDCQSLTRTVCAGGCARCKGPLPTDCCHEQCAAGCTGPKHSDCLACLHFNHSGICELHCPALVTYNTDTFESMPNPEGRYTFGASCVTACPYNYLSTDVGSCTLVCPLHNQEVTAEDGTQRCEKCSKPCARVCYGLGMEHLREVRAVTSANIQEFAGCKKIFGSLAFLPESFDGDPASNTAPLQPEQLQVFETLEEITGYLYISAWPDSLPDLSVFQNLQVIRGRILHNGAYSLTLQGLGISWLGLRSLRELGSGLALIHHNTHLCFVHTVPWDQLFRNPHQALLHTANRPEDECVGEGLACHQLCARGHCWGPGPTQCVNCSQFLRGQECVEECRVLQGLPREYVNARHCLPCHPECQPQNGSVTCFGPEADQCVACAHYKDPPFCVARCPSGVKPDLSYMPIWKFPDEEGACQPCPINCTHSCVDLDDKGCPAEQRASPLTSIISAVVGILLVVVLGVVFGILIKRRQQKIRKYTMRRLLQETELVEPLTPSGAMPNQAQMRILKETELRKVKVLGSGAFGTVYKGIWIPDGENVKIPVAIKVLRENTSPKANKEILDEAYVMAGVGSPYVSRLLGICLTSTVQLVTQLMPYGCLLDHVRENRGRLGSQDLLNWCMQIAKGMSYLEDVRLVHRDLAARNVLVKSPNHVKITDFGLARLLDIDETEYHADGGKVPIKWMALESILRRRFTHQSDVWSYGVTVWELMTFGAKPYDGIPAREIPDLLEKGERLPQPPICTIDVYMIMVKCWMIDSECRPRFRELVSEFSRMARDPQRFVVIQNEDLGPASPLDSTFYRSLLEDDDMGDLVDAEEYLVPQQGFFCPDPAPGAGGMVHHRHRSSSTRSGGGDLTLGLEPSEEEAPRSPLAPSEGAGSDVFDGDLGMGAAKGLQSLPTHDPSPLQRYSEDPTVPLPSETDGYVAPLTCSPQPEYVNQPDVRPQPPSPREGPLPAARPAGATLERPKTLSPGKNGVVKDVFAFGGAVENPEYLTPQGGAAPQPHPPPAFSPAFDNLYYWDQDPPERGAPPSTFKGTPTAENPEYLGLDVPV
Series [12] in a line: Toxicity in BALB/c mouse assessed as Ki-67 expression in spleenocytes at 6 mg/kg, iv administered on day 0 and 10 and spleenocytes collected on day 13 and incubated for 48 hrs by flow cytometry analysis. Particulars: in vivo, 360 h, time 15 day. Format: organism-based. The method in brief:
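Female BALB/c mice given 6 mg/kg peptide in PBS i.v. (or PBS) on days 0 and 10, 12 mice in total. Splenocytes harvested day 13, RBC-lysed, and ≥2×10^6 cultured 48 h in RPMI/10% FBS with control media or peptide. Cells then stained for viability, CD3/CD4/CD8a and intracellular Ki67, and analyzed by flow cytometry.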
In general terms: A flow cytometer gives signals particle by particle.

In series [13] the target is Receptor tyrosine-protein kinase erbB-2 (Homo sapiens) (UniProt P04626). The series is described as follows: Binding affinity to HER2 ECD (unknown origin) by SPR analysis.
The subject of series [14] is NCI-H1975. In words: Synergistic antiproliferative activity against human NCI-H1975 cells assessed as combination index after 72 hrs in presence of erlotinib by cell titer glo assay. In kind it is functional.

With `CC[C@H](C)[C@H]1C(=O)NC(=O)[C@H](CCCNC(=N)N)NC(=O)C[C@@H](c2cccc3ccccc23)NC(=O)N[C@H]2CSSC[C@H](NC(=O)C[C@@H](c3cccc4ccccc34)NC(=O)[C@H](CCCNC(=N)N)NC(=O)[C@@H]3CCCN3C(=O)[C@@H]3CCCN13)C(=O)N[C@@H](Cc1ccccc1)C(=O)N1CCC[C@H]1C(=O)N[C@@H](CC(=O)O)C(=O)NC(=O)[C@H](CC(=O)O)NC(=O)[C@H](Cc1ccccc1)NC2=O`, the IC50 in [1] was 280 nM; in series [2] it was > 40000 nM; in series [5], 73 nM; in series [7], 369 nM. Besides, the Activity result is “Non-Toxic” in series [3], “Non-Toxic” in series [9], “Non-Toxic” in [12] and “Dose-Dependent Effect” in [13]. Also, in series [4], the result was inactive. In addition, the CI in series [6] is 0.83; in [14], 0.76. In addition, the Stabilty entry in [8] is “Stable”. Also, in series [10], the inhibition result is “Dose-Dependent Effect”. Further, the inhibition entry in series [11] is “Active”.

What is called IC50 is the concentration that gives 50% inhibition.
